Hits are enriched below; roughly 1.3% of the tested compounds scored in any of these assays.
proCasp3 act: activates human procaspase-3; P42574; recombinant procaspase-3 D3A, Ac-DEVD-pNA absorbance 405 nm; activation, % at 8.5 µM; 0.11% of 330,000 active; AID 463141;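 active = activation above the mean of all tested compounds plus 3 SD, cut at about 21% in these data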;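 also: 0% = DMSO alone and 100% = DMSO wells spiked with extra 5 µM PC-3 D3A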
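Technique: 405 nm absorbance of p-nitroaniline, reads at 0 and 120 min; Test system: Procaspase-3 D3A mutant; Incubation: 1 h enzyme-compound preincubation, then 2 h substrate reaction, 25 °C; Repeats: singlicate, each compound tested once; Benchmarks: low control DMSO wells, high control DMSO plus 5 µM PC-3 D3A.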
GASC-1 inh: inhibitors of human GASC-1 (JMJD2C) demethylase | 0.069% of 330,000 active | Q9H3R0 | AID 2099 | inhibition, % at 2.35 µM | GST-JMJD2C(1-420) H3K9me3 demethylation, DELFIA europium;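 active = more than half of a compound's replicate wells show inhibition beyond 50%, single wells judged on their own value; inconclusive = some, but no more than half, of replicates pass 50% inhibition; inactive = no replicate passes 50% inhibition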;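 also: signal counts dimethyl H3K9 product captured on neutravidin plate; 0% = median of DMSO wells and 100% = 0.3 times that DMSO median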
Target sequence (Q9H3R0 1-420 limits assumed): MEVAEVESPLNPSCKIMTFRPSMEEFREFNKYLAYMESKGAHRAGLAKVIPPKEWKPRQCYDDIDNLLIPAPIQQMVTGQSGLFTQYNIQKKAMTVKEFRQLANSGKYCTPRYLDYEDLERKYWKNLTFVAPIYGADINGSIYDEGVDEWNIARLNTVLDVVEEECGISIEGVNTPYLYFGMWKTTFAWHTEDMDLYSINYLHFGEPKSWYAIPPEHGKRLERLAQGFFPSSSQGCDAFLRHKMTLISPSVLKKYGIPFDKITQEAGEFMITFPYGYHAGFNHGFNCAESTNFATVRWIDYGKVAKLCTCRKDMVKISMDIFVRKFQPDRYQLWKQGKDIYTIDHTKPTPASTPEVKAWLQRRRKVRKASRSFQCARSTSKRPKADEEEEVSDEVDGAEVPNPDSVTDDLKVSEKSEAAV
GRK2 inh: human GRK2 inhibition via aptamer displacement; P25098; bead flow cytometry, FAM-aptamer displacement from GRK2; inhibition of aptamer binding, % at 10 µM; 0.59% of 330,000 active; AID 488847;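 active = inhibition of aptamer binding above 40%, roughly 3 SD of noise, on plates passing a quality check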;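 also: median bead fluorescence of bound FAM aptamer so fluorescent compounds give negative values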
Lipid droplet: hepatic lipid droplet formation modulation. AML12 mouse hepatocytes, oleate lipid droplets, BODIPY imaging. inhibition, % at 6.5 µM. 0.4% of 240,000 active. AID 1656;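 active = lipid droplet intensity inhibited by at least 50%, with more than 500 cells counted; inconclusive = wells with under 300 cells, treated as cytotoxic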
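Assay system: AML12 mouse liver cells | Compound: 6.5 µM single-point dosing | Schedule: Overnight exposure | Technique: Fluorescence imaging, 20x objective, two fields per well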
VLA-4 inh: inhibition in a human VLA-4 binding assay | P13612 | VLA-4 expressing cells, ligand binding flow cytometry | inhibition, % (about 7 µM as worked out from the volumes in the protocol) | 0.2% of 330,000 active; in the data active = inhibition above about 50%
procasp7 counter: activates human procaspase-7, counter-screen for procaspase-3 activators | P55210 | recombinant procaspase-7, Ac-DEVD-pNA absorbance 405 nm; D23A/D198A/D206A triple mutant, cannot self-cleave; scale: DMSO 0, 5 µM enzyme 100 | activation, % at 8.5 µM | 0.093% of 330,000 active;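 active = percent activation above the screen-wide mean plus 3 SD, cut at about 25% in these data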
Target sequence (P55210 whole entry D23A/D198A/D206A): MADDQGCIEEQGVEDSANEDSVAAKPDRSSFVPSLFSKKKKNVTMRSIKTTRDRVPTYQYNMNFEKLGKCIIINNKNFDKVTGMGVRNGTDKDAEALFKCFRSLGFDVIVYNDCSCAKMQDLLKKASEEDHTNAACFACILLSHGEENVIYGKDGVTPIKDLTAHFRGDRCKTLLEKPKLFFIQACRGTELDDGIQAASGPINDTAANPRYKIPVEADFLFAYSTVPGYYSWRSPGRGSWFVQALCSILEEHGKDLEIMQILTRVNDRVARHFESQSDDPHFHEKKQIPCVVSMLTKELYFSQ
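Material: Procaspase-7 triple mutant (PC-7 D3A) | Quantity: 2 µM procaspase-7 mutant as dispensed | Reagent: DEVD-pNA substrate | Times: 1 h preincubation, 2 h reaction | Technique: 405 nm absorbance of p-nitroaniline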
VLA-4 allo CP: confirmation of allosteric modulators of human VLA-4 integrin | 2% of 1,300 active | inhibition, % at 6.7 µM | AID 2813 | shares compounds with VLA-4 inh | U937 cells, HUTS-21 LIBS mAb binding, flow cytometry; LDV ligand present at threefold Kd; in the data active = inhibition above about 40%;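 also: 0% = ligand without compound and 100% = no ligand background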
Active calls of the source: *; ? = inconclusive; / = no result given; ! = not active in a repeat.

SMILES | proCasp3 act | GASC-1 inh | GRK2 inh | Lipid droplet | VLA-4 inh | procasp7 counter | VLA-4 allo CP
O=[N+]([O-])c1ccc(N2CCN(Cc3ccccc3)CC2)nc1 | -1.1 | -9.8 | 0.0 | -0.7 | 1.1 | -1.7 | /
O=C(C1COc2ccccc2O1)N1CCN(c2nc3c(F)cc(F)cc3s2)CC1 (stereo unspecified) | 4.9 | 2.1 | 2.0 | / | 2.9 | -3.6 | /
CCn1c(-c2ccc(-c3ccccc3)cc2)c[nH]c1=S | -2.4 | 3.1 | 0.0 | 7.2 | 92.6* | 3.2 | 9.0
CCCN(C(=O)c1ccccc1N)c1c(C)n(C)n(-c2ccccc2)c1=O | 8.0 | 4.6 | 2.0 | / | -0.9 | -3.9 | -9.5
N#CC1(NC(=O)Cn2cc(C(F)(F)F)ccc2=O)CCCC1 | -2.4 | 4.4 | 2.0 | / | 17.1 | 2.7 | /
Nc1ccc(C(=O)O)c(O)c1 | 9.7 | 88.5 | 0.0 | 30.5 | 39.7 | -3.1 | /
C=CCNC(=S)NC1CC(C)(C)NC(C)(C)C1 | 7.6 | 14.1 | 0.0 | -2.3 | 21.6 | 6.0 | /
FC(F)(F)c1cccnc1N1CCN(c2ncnc3nc[nH]c23)CC1 | 0.3 | 0.0 | 0.0 | -0.3 | 49.7* | 6.2 | 7.0
C[C@@]12C(=O)Nc3cc(F)ccc3C(=O)N1[C@H]1c3ccccc3OC[C@@H]1[C@@H]2c1ccccc1 | 5.0 | -15.1 | 0.0 | / | -3.8 | -7.9 | /
CCOC(=O)N1CCN(c2nc(C)c3c(n2)CC(C)CC3=O)CC1 (stereo unspecified) | 2.7 | 1.7 | 0.0 | / | 52.7* | 5.6 | 11.7
CCOc1ccc(NC(=O)CN(C)C(=O)c2ccc(COc3ccccc3)o2)cc1OCC | 6.5 | 5.2 | 1.0 | / | 53.6* | 6.8 | -4.9
CC(=O)[C@@]1(O)CC[C@H]2[C@@H]3CCC4=CC(=O)CC[C@]4(C)[C@H]3[C@@H](O)C[C@@]21C | 2.7 | -25.1 | 5.0 | 0.6 | 53.0* | 3.0 | 2.7
CC(C)CC(=O)Nc1ccc2c(c1)nc(CCN1CCCCC1)n2C | 11.8 | -26.9 | 0.0 | -3.0 | 47.4 | -1.1 | 6.2
O=C(CCC(=O)N(CC(=O)NC1CCCCC1)Cc1ccccc1)Nc1nccs1 | -7.7 | -20.6 | 1.0 | 0.4 | 9.4 | 1.4 | /
CC(=O)C1=C(O)CC(c2ccccc2)CC1=NCCc1c(C)[nH]c2ccc(C)cc12 (stereo unspecified) | -7.1 | -27.4 | 1.0 | 13.6 | 17.5 | -9.1 | /
Cc1cc(C)cc(N(CC(=O)Nc2cc(C)ccc2C)S(=O)(=O)c2c(C)[nH]c(=O)[nH]c2=O)c1 | -2.2 | -6.8 | 0.0 | -3.7 | 5.5 | 4.5 | 1.8
Cc1c(NC(=O)CNCc2ccc3c(c2)OCO3)c(=O)n(-c2ccccc2)n1C | 5.2 | 0.4 | 2.0 | 0.5 | 1.3 | -2.0 | /
CC(OC(=O)C1=COCCO1)C(=O)NC1(C#N)CCCCC1 (stereo unspecified) | 4.8 | 16.2 | 0.0 | / | -2.0 | -2.8 | /
Cn1nc(N)c2c(-c3ccc(Cl)cc3)c(C#N)c(N)nc21 | -1.6 | 6.3 | 0.0 | -4.1 | 1.3 | -10.1 | /
CCc1ccc(OCC(=O)N/N=C/c2cc([N+](=O)[O-])ccc2N2CCCCCC2)cc1 | -2.7 | 1.6 | 0.0 | -41.2 | -0.8 | 4.8 | /
O=C(Nc1cccc(Cl)c1)Nc1cccc(C(=O)O)c1 | 2.8 | -40.8 | 6.0 | -0.6 | -0.1 | -3.0 | 5.1
COc1ccc(OC)c2sc(NC(=O)c3cccc(N4C(=O)CCC4=O)c3)nc12 | 9.8 | 8.6 | 19.0 | 5.2 | 64.6* | 2.3 | 4.0
Cn1c(=O)[nH]c(=O)c2c1nc(N1CCN(c3ccccc3)CC1)n2CCSc1ncccn1 | 8.8 | -10.4 | 0.0 | / | -9.2 | -2.0 | /
O=C(CSc1nc2cc(C(=O)O)ccc2c(=O)n1-c1ccc(F)cc1)Nc1ccc(F)c(F)c1F | 2.3 | 2.9 | 2.0 | / | 5.0 | -1.3 | /
CC1CCN(CCCNC(=O)Cn2ncc3c([nH]c4ccccc43)c2=O)CC1 | 3.5 | -10.5 | 0.0 | -15.5 | -89.8 | 3.7 | /
SMILES | proCasp3 act | GASC-1 inh | GRK2 inh | Lipid droplet | VLA-4 inh | procasp7 counter | VLA-4 allo CP
CC(OC(=O)c1ccc(O)cc1)C(=O)Nc1cc(C(F)(F)F)ccc1Cl (stereo unspecified) | 0.8 | 1.7 | 1.0 | 2.7 | 3.5 | 7.9 | -8.6
COc1cc2c(cc1OC)C(C)N(CCN1C(=O)c3ccccc3C1=O)CC2 (stereo unspecified) | 3.7 | 4.5 | 0.0 | -3.3 | 43.6 | 6.0 | -6.9
COc1ccccc1CNC(=O)CN(C)S(=O)(=O)c1ccc(F)cc1 | 11.0 | 20.1 | 1.0 | 0.7 | -6.0 | -0.8 | -3.5
Cc1ccc(S(=O)(=O)NNC(=O)CCC(=O)Nc2ccc(C)cc2C)cc1 | -2.9 | -2.9 | 0.0 | -1.8 | 46.6 | -12.3 | -11.8
Cc1ccc(O)c([C@H](CCN(C(C)C)C(C)C)c2ccccc2)c1 | 3.1 | -35.7 | 1.0 | 7.1 | 53.3*! | -8.8 | -9.5
CC(C)OCCCn1c(SC(C)C(=O)NC2CC2)nc2ccccc2c1=O (stereo unspecified) | -0.9 | 5.5 | 0.0 | / | -86.6 | -2.5 | /
O=C(Nc1ccccc1F)c1cc(S(=O)(=O)N2CCOCC2)ccc1N1CCOCC1 | / | / | / | / | / | / | -2.1
CC(C)CN(C(=O)CSc1nnc(C2CC2)n1-c1ccccc1)C1CCS(=O)(=O)C1 (stereo unspecified) | -3.2 | 6.7 | 3.0 | / | 2.4 | 8.2 | /
Cc1cccc(-n2ncc3c(NCc4cccnc4)ncnc32)c1 | 2.8 | -1.8 | 1.0 | -11.4 | 38.4 | -4.3 | /
COc1cccc(OC)c1C(=O)Nc1c(C)n(C)n(-c2ccccc2)c1=O | -0.3 | 5.5 | 3.0 | / | 0.0 | 0.7 | 6.5
CCOC(=O)C1CCCN(C(=O)Cn2cnc3sc(C)c(S(=O)(=O)N4CCOCC4)c3c2=O)C1 (stereo unspecified) | -7.4 | -8.2 | 2.0 | -3.3 | -5.3 | -5.7 | /
Cc1ccc(NS(=O)(=O)c2ccc3c(c2)CCN3C(=O)CCC(=O)O)cc1Cl | 0.4 | -23.4 | 37.0 | 17.9 | -5.0 | 4.1 | /
Cn1c(NC(=O)c2ccc(C(C)(C)C)cc2)cc(=O)n(C)c1=O | 2.4 | 5.8 | 1.0 | 2.6 | 52.6* | 0.9 | 4.0
Cc1ccc(OCCCC(=O)N(C)CC(=O)Nc2ccccc2Cl)cc1 | -1.5 | 3.5 | 1.0 | / | 16.7 | 9.2 | /
COC(=O)[C@]1(Cc2ccccc2)N[C@H](CN(C)C(=O)COc2ccccc2)[C@@H]2C(=O)N(Cc3ccccc3)C(=O)[C@@H]21 | 9.7 | 2.1 | 1.0 | / | 24.8 | 3.3 | /
CCOC(=O)c1cc(C(=O)OCC)c2cc(Br)ccc2n1 | 2.8 | 2.0 | 3.0 | 14.4 | 10.6 | 2.6 | /

Screening data (PubChem BioAssay)
